Source: PubChem BioAssay (Johns Hopkins Ion Channel Center)
This is a sample that favours compounds with a hit; in the whole collection about 3.5% have one here.
RGS4 block: human RGS4 inhibition. P49798. HEK293 M3R/RGS4 inducible, Fluo-4 calcium flux; stronger effect = higher value; triggered by carbachol at its EC20. B-score at 10 µM. hit rate 0.45% among 310,000. AID 463165;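 active = B-score, a plate-corrected calcium signal, over three deviations above library mean, with baseline fluorescence within five deviations of library mean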;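 also: RGS4 expression induced by doxycycline in cells with stable M3 receptor; B-score is computed from the integrated fluorescence ratio over baseline after carbachol; higher B-score means a larger calcium signal and so more RGS4 inhibition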
Target sequence (P49798 whole entry, looked up): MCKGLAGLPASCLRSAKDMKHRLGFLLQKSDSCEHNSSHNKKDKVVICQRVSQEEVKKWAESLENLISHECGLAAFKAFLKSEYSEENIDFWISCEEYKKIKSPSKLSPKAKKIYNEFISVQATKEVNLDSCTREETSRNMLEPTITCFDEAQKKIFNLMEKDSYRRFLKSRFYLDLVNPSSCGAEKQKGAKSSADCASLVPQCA
MrgX1 agonist: agonists of human MrgX1 receptor. Q96LB2. MrgX1-HEK293 cells, Fluo-4 calcium fluorescence, agonist mode; stronger effect = higher value. B-score at 10 µM. hit rate 0.44% among 310,000. AID 588627;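 active = calcium response B-score plate-corrected fluorescence ratio at least 3 library SD, with starting fluorescence B-score inside 5 SD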
Target sequence (Q96LB2 whole entry, looked up): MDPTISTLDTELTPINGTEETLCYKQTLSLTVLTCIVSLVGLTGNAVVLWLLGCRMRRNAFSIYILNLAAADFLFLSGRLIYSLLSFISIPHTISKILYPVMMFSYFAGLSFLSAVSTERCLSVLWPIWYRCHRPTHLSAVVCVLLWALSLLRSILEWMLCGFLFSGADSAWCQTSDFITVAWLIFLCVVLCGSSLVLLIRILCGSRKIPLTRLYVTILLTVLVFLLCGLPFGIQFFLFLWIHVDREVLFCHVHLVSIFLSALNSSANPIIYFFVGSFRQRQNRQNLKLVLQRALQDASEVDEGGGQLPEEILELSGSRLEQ
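Test system: HEK293 cells stably expressing human MrgX1 receptor; Input: fifteen thousand cells per well; Dosing: compound delivered in addition one of three; Schedule: overnight seeding, then 1 h dark dye loading; Technique: Fluo-4 NW calcium fluorescence; Measure: B-scored fluorescence response ratio; Controls: positive and negative controls per plate.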
MrgX1 allo act: allosterically activates human MrgX1 receptor signaling | Q96LB2 | hit rate 0.63% among 310,000 | B-score at 10 µM | AID 588675 | MrgX1-HEK293, Fluo-4 calcium flux, FDSS; stronger effect = higher value;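 active = plate-corrected calcium response at least 3 library SD above typical, normal starting fluorescence, not activating the receptor alone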;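 also: compound read alongside a low EC10 to EC30 dose of BAM8-22 agonist; peak minus trough fluorescence over baseline measured at the second addition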
MrgX1 antag: antagonists of human MrgX1 receptor. MRGX1-HEK293 calcium flux, Fluo-4, BAM8-22 antagonism; stronger effect = lower value. B-score at 10 µM. AID 588676. hit rate 1.3% among 310,000. Q96LB2;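 active = calcium-response B-score plate-corrected more than 3 library SD below zero, starting fluorescence within 5 deviations, no agonist response on first addition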;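 also: peak minus trough fluorescence over baseline after final BAM8-22 challenge near maximal dose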
RGS4 pot: RGS4 potentiation or activation. HEK293 M3R/inducible RGS4, carbachol calcium flux Fluo4; stronger effect = lower value. B-score at 10 µM. hit rate 0.92% among 310,000. AID 463111;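 active = B-score of the integrated calcium signal more than 4 SD below the library mean, with starting fluorescence not abnormally high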;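 also: negative B-score means reduced calcium response which marks RGS4 activation or potentiation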
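Detection: kinetic calcium fluorescence imaging with Fluo4-AM dye, 2 µM / Material: HEK293 cells with stable M3R and inducible RGS4 / Schedule: recording 10 s baseline at 1 Hz, 100 s post-agonist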
MrgX1 antag conf: confirmation of human MrgX1 receptor antagonists | shares compounds with MrgX1 antag | remaining BAM8-22 calcium response % of control (stronger effect = lower value), % at 10 µM | MrgX1-HEK293, BAM8-22 calcium flux, Fluo-4; stronger effect = lower value | hit rate 19% among 2,300;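 active = remaining agonist calcium response no higher than 100% minus 3 SD of agonist-only control wells, with starting fluorescence near control levels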;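 also: agonist BAM8-22 given at a near maximal EC90 to ECmax level; peak minus minimum fluorescence divided by baseline after agonist addition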
HEK293 Ca flux: activity in parental HEK293 cells lacking MrgX1. shares compounds with MrgX1 antag. fluorescence ratio F(max-min)/F0 at 10 µM. Fluo-4 calcium fluorescence, FDSS. hit rate 2% among 4,000;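 active = duplicate-averaged calcium fluorescence ratio at least three times the standard deviation of buffer wells, a nonspecific response in parental cells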
HEK293 Ca counter: activity in parental HEK293 cells without MrgX1; fluorescence ratio F(max-min)/F0 at 10 µM; hit rate 0.4% among 4,000; shares compounds with MrgX1 antag; parental HEK293 calcium flux, Fluo-4 fluorescence ratio; stronger effect = higher value;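 active = calcium fluorescence ratio, averaged over duplicates, at least 3 SD of the buffer-well ratio, meaning a nonspecific response in receptor-free cells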;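 also: untransfected parental HEK293 lacking MrgX1 used as counterscreen for MrgX1 allosteric activators; fluorescence change taken during the second addition on a kinetic imager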
HEK293 Ca cntr2: MrgX1 activator counter-screen hit in parental HEK293 cells. shares compounds with MrgX1 antag. Fluo-4 calcium fluorescence (FDSS); stronger effect = higher value. fluorescence ratio F(max-min)/F0 at 10 µM. hit rate 8.7% among 4,000. AID 624115;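 active = calcium fluorescence ratio at least three times the spread of buffer wells, meaning a non-specific response in parental cells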
* hit, by the source's call; i = inactive; nt = no result given.

SMILES	RGS4 block	MrgX1 agonist	MrgX1 allo act	MrgX1 antag	RGS4 pot	MrgX1 antag conf	HEK293 Ca flux	HEK293 Ca counter	HEK293 Ca cntr2
CCn1c2ccccc2c2cc(CN3CCN(S(=O)(=O)Cc4ccccc4)CC3)ccc21	i	i	i	-8.1*	i	80%*	i	i	i
CC1CCC(NC(=O)COC(=O)C2CC3CCCC(C2)C3=O)CC1 (stereo unspecified)	i	i	i	-7.9*	i	i	i	i	i
COc1ccc2c(c1)CC/C2=N\NC(=O)c1ccccc1	i	i	i	-18*	i	i	i	i	i
C=CCN1CCN(C(=O)c2cc3c(s2)CCCC3)CC1	i	i	i	i	i	nt	nt	nt	nt
CC1(C(=O)NCc2ccc(Cl)c(Cl)c2)Oc2ccccc2NC1=O (stereo unspecified)	i	i	i	i	i	nt	nt	nt	nt
CCOC(=O)c1c(C)[nH]c(C)c1S(=O)(=O)N(C)CC(=O)Nc1cc(C)ccc1OC	i	i	i	-9.1*	i	i	i	i	i
COCCn1nnnc1C(c1cccs1)N1CCN(c2cc(C)ccc2C)CC1 (stereo unspecified)	i	i	i	-10*	i	i	i	i	i
O=C(Cn1nnc(-c2ccc(CN3CCOCC3)cc2)n1)N1CCCc2ccccc21	i	i	i	i	i	nt	nt	nt	nt
Cc1csc2nc(CN3CCN(CC(=O)N(C)C)CC3)cc(=O)n12	i	i	i	i	i	nt	nt	nt	nt
Cc1cc2cc3c(cc2nc1SCc1ccccn1)OCCO3	i	i	i	-6.5*	i	i	i	i	i
O=C(O)C(C(O)c1ccc([N+](=O)[O-])cc1)[n+]1ccccc1 (stereo unspecified)	i	i	i	i	i	nt	nt	nt	nt
CCOC(=O)c1cnc(SC)nc1Oc1cccc(NS(=O)(=O)c2ccc(F)cc2)c1	i	i	i	-6.8*	i	i	i	i	i
CCCCCCSc1cc(-c2nc3cc(C)ccn3c2NCCCC)ccc1OC	i	i	i	i	i	nt	nt	nt	nt
COCC(=O)N1CCN(c2nc3ccccc3o2)CC1	i	i	i	-4.5*	i	i	i	i	i
Cc1ccc2cc(C)c3nnc(SCc4ccc(C(=O)O)cc4)n3c2c1C	i	i	i	i	i	nt	nt	nt	nt
O=C(O)CSc1ncnc2scc(-c3ccccc3)c12	i	i	i	i	i	nt	nt	nt	nt
CC1(C)C(C#N)=C(N)OC2=C1C(=O)CCC2	i	i	i	-5.7*	i	i	i	i	i
CC(OC(=O)c1ccc(S(=O)(=O)NCc2ccco2)cc1)C(=O)Nc1ccc(Cl)cn1 (stereo unspecified)	i	i	i	-6.5*	i	i	i	i	i
CN(CCOc1ccc(Cl)cc1)C(=O)c1cc([N+](=O)[O-])ccc1N1CCOCC1	i	i	i	i	i	nt	nt	nt	nt
CCOc1ccc(-c2nc[nH]c2[N+](=O)[O-])cc1	i	i	i	i	i	nt	nt	nt	nt
O=C(Nc1nnc(C2CC2)s1)c1n[nH]c(=O)c2ccccc12	i	i	i	i	i	nt	nt	nt	nt
CC(C)Sc1nc(C(F)(F)F)cc(=O)n1-c1ccccc1	i	i	i	-8.2*	i	i	i	i	i
NS(=O)(=O)c1ccc(CCNC(=O)c2ccc(-c3ccccc3)cc2)cc1	i	i	i	i	i	nt	nt	nt	nt
CC1Sc2ccc(S(=O)(=O)CCC(=O)NCc3cccs3)cc2NC1=O (stereo unspecified)	i	i	i	i	i	nt	nt	nt	nt
